Laboratory results: ChEMBL document CHEMBL1806488, “Design, synthesis and biological evaluation of 2'-deoxy-2',2'-difluoro-5-halouridine phosphoramidate ProTides” (Bioorg Med Chem, 2011)

Key:
Human alphaherpesvirus 1 [1] = assay: Antiviral activity against Herpes simplex virus 1 KOS infected in human HEL cells assessed as inhibition of virus-induced cytopathic effect after 4 days by microscopic analysis; assay type: functional, organism-based; details: Human alphaherpesvirus 1, KOS, 96 h
Human alphaherpesvirus 1 [2] = assay: Antiviral activity against acyclovir-resistant TK-deficient Herpes simplex virus-1 KOS infected in human HEL cells assessed as inhibition of virus-induced cytopathic effect after 4 days by microscopic analysis; assay type: functional, organism-based; details: Human alphaherpesvirus 1, KOS, 96 h
Felid alphaherpesvirus 1 = assay: Antiviral activity against Feline herpesvirus infected in cat CRFK cells assessed as inhibition of virus-induced cytopathic effect after 4 days by microscopic analysis; assay type: functional, organism-based; details: Felid alphaherpesvirus 1, CRFK, 96 h
Outline: (§1)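 Confluent monolayers (CRFK for feline herpes virus; HEL for HSV-2 G) were inoculated with 100 CCID50 of virus in the presence of compound at 200, 40, 8, … μM. Cytopathicity was scored once it was complete in untreated infected controls.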

Human alphaherpesvirus 2 = assay: Antiviral activity against Herpes simplex virus-2 G infected in human HEL cells assessed as inhibition of virus-induced cytopathic effect after 4 days by microscopic analysis; assay type: functional, organism-based; details: Human alphaherpesvirus 2, strain G, 96 h; outline: as §1
Vaccinia virus = assay: Antiviral activity against Vaccinia virus infected in human HEL cells assessed as inhibition of virus-induced cytopathic effect after 4 days by microscopic analysis; assay type: functional, organism-based; details: Orthopoxvirus vaccinia, 96 h
[3] = Cytotoxicity against human HEL cells assessed as alteration of normal cell morphology by microscopic analysis; assay type: cell-based
Outline: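 Uninfected HEL cells were examined under the microscope. The minimum cytotoxic concentration is the lowest concentration causing a detectable alteration of normal cell morphology.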

[4] = Cytotoxicity against cat CRFK cells by colorimetric formazan-based MTS assay; assay type: cell-based, Felis catus
Human alphaherpesvirus 3 [5] = assay: Antiviral activity against Varicella-zoster virus YS expressing thymidine kinase infected in human HEL cells assessed as reduction in the virus plaque formation; assay type: functional, organism-based; details: Human alphaherpesvirus 3, YS
Human alphaherpesvirus 3 [6] = assay: Antiviral activity against Varicella-zoster virus OKA expressing thymidine kinase infected in human HEL cells assessed as reduction in the virus plaque formation; assay type: functional, cell-based; details: Human alphaherpesvirus 3, strain Oka vaccine
Human alphaherpesvirus 3 [7] = assay: Antiviral activity against thymidine kinase-deficient Varicella-zoster virus 07-1 infected in human HEL cells assessed as reduction in the virus plaque formation; assay type: functional, organism-based; details: Human alphaherpesvirus 3, 07-1, HEL
Human alphaherpesvirus 3 [8] = assay: Antiviral activity against thymidine kinase-deficient Varicella-zoster virus YS/R infected in human HEL cells assessed as reduction in the virus plaque formation; assay type: functional, organism-based; details: Human alphaherpesvirus 3, YS/R
Human betaherpesvirus 5 [9] = assay: Antiviral activity against Human cytomegalovirus AD-169 infected in human HEL cells assessed as reduction in the virus plaque formation; assay type: functional, organism-based; details: Human betaherpesvirus 5, AD169, HEL
Outline: (§2)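 HEL cells were infected with 100 PFU of HCMV (AD-169 or Davis) in the presence of compound.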

Human betaherpesvirus 5 [10] = assay: Antiviral activity against Human cytomegalovirus Davis infected in human HEL cells assessed as reduction in the virus plaque formation; assay type: functional, organism-based; details: Human betaherpesvirus 5, Davis; outline: as §2
HEL = assay: Cytotoxicity against human HEL cells by colorimetric formazan-based MTS assay; assay type: cell-based
Thymidine kinase [11] = target: T1, Thymidine kinase (Human alphaherpesvirus 1, UniProt Q9QNF7); assay: Inhibition of Herpes simplex virus-1 thymidine kinase-mediated phosphorylation of [methyl-3H]dThd at 1 uM after 30 mins by scintillation counting
T1 sequence (Q9QNF7 whole entry): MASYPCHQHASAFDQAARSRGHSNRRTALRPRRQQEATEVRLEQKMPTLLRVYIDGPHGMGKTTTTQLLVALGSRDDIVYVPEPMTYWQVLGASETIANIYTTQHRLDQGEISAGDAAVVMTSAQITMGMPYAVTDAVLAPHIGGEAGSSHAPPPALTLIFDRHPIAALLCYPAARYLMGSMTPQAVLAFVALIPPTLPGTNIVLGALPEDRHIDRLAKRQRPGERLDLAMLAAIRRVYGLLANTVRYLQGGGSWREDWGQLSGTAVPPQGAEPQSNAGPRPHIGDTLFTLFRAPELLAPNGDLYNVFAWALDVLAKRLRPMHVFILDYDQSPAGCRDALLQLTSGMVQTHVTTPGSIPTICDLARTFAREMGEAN

[12] = Inhibition of Varicella-zoster virus thymidine kinase-mediated phosphorylation of [methyl-3H]dThd at 1 uM after 30 mins by scintillation counting; parameters: species or system Human alphaherpesvirus 3
Thymidine kinase [13] = target: T2, Thymidine kinase (Feline herpesvirus 1, UniProt P13159); assay: Inhibition of Feline herpesvirus thymidine kinase assessed as phosphorylation of 1 uM [methyl-3H]dThd after 30 mins by scintillation counting; parameters: species or system Felid alphaherpesvirus 1
T2 sequence (P13159 whole entry): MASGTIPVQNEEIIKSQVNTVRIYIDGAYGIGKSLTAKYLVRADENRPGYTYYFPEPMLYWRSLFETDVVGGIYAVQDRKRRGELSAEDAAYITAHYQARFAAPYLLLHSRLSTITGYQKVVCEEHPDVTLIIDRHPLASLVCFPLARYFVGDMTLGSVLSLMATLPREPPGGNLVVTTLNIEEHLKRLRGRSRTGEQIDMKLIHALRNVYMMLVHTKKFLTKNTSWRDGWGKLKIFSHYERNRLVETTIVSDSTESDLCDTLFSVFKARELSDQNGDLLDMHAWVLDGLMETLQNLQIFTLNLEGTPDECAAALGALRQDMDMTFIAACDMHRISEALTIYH

L1210 = assay: Antiproliferation activity against mouse L1210 cells after 2 days by coulter counter; assay type: cell-based; details: L1210, 48 h
Outline: (§3)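 L1210, FM3A, CEM or HeLa cells at 300,000–500,000 cells/mL were mixed 1:1 with compound dilutions. Incubation at 37 °C lasted 2 days (L1210, FM3A) or 3 days (CEM, HeLa), after which cells were counted with a Coulter counter.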

FM3A = assay: Antiproliferation activity against mouse FM3A cells after 2 days by coulter counter; assay type: cell-based; details: 48 h; outline: as §3
CCRF-CEM = assay: Antiproliferation activity against human CEM cells after 3 days by coulter counter; assay type: cell-based; details: 72 h; outline: as §3
HeLa = assay: Antiproliferation activity against human HeLa cells after 3 days by coulter counter; assay type: cell-based; details: 72 h; outline: as §3

Row | Structure (SMILES) | EC50 (Human alphaherpesvirus 1 [1]) [µM] | EC50 (Human alphaherpesvirus 1 [2]) [µM] | EC50 (Felid alphaherpesvirus 1) [µM] | EC50 (Human alphaherpesvirus 2) [µM] | EC50 (Vaccinia virus) [µM] | MCC [3] [µM] | CC50 ([4]; crfk) [µM] | EC50 (Human alphaherpesvirus 3 [5]) [µM] | EC50 (Human alphaherpesvirus 3 [6]) [µM] | EC50 (Human alphaherpesvirus 3 [7]) [µM] | EC50 (Human alphaherpesvirus 3 [8]) [µM] | EC50 (Human betaherpesvirus 5 [9]) [µM] | EC50 (Human betaherpesvirus 5 [10]) [µM] | CC50 (HEL) [µM] | IC50 (L1210) [µM] | IC50 (FM3A) [µM] | IC50 (CCRF-CEM) [µM] | IC50 (HeLa) [µM] | further results
1 | O=c1[nH]c(=O)n([C@@H]2O[C@H](CO)[C@@H](O)C2(F)F)cc1Cl | 33 | 78 | 13 | ≥ 100 | > 100 | > 50 | > 100 | > 50 | ≥ 50 | > 50 | > 50 | > 50 | > 50 | > 100 | > 500 | > 500 | > 500 | ≥ 500 | IC50 (Thymidine kinase [11]): 22 µM; IC50 [12]: 35 µM; IC50 (Thymidine kinase [13]): 93 µM
2 | O=c1[nH]c(=O)n([C@@H]2O[C@H](CO)[C@@H](O)C2(F)F)cc1Br | 15 | 73 | 2.4 | > 100 | > 100 | > 50 | > 100 | 23 | 11 | > 50 | > 50 | > 50 | > 50 | > 100 | > 500 | > 500 | > 500 | 458 | IC50 (Thymidine kinase [11]): 7.5 µM; IC50 [12]: 26 µM; IC50 (Thymidine kinase [13]): 34 µM
3 | C[C@H](NP(=O)(OC[C@H]1O[C@@H](n2cc(I)c(=O)[nH]c2=O)C(F)(F)[C@@H]1O)Oc1ccccc1)C(=O)OCc1ccccc1 (stereo partly specified) | 27 | ≥ 100 | 4.4 | 50 | 58 | > 100 | ≥ 70 |  |  |  |  |  |  |  |  |  |  |  | 
4 | Cc1cn([C@@H]2O[C@H](CO)[C@@H](O)C2(F)F)c(=O)[nH]c1=O | 12 | 20 | > 100 | 39 | ≥ 100 | > 50 | > 100 | 10 | 5.8 | > 50 | > 50 | > 50 | > 50 | 100 | > 500 | > 500 | > 500 | > 500 | IC50 (Thymidine kinase [11]): 2.8 µM; IC50 [12]: 21 µM; IC50 (Thymidine kinase [13]): 85 µM
5 | COC(=O)[C@H](C)NP(=O)(OC[C@H]1O[C@@H](n2cc(I)c(=O)[nH]c2=O)C(F)(F)[C@@H]1O)Oc1cccc2ccccc12 (stereo partly specified) | > 100 | > 100 | > 20 | > 100 | > 100 | > 50 | 92 | 29 | 25 | > 50 | > 50 | > 50 | > 50 | ≥ 100 | 134 | 46 | 60 | 133 | 
6 | COC(=O)[C@H](C)NP(=O)(OC[C@H]1O[C@@H](n2cc(I)c(=O)[nH]c2=O)C(F)(F)[C@@H]1O)Oc1ccccc1 (stereo partly specified) | > 100 | > 100 | 28 | > 100 | > 100 | > 50 | > 100 |  | > 50 | > 50 |  | > 50 | > 50 | 51 | 226 | 258 | 176 | 126 | 
7 | C[C@H](NP(=O)(OC[C@H]1O[C@@H](n2cc(I)c(=O)[nH]c2=O)C(F)(F)[C@@H]1O)Oc1cccc2ccccc12)C(=O)OCc1ccccc1 (stereo partly specified) | > 20 | > 20 | > 20 | > 20 | > 20 | > 50 | 36 |  | 8.5 | 37 |  | > 50 | > 50 | 49 | 23 |  | 21 | 29 | 
8 | Nc1ccn(C[C@@H](CO)OCP(=O)(O)O)c(=O)n1 [CIDOFOVIR] |  |  | 1.3 |  | 10 | > 250 |  |  |  |  |  |  |  |  |  |  |  |  | CC50 ([4]; CRFK cells): > 100 µM
9 | O=c1[nH]c(=O)n([C@@H]2O[C@H](CO)[C@@H](O)C2(F)F)cc1I | 16 | 20 | 1.2 | 64 | > 100 | > 50 | > 100 | 13 | 9.1 | > 50 | > 50 | > 50 | > 50 | > 100 | 302 | 409 | 154 | 230 | IC50 (Thymidine kinase [11]): 3.5 µM; IC50 [12]: 19 µM; IC50 (Thymidine kinase [13]): 38 µM
10 | Nc1nc2c(ncn2COC(CO)CO)c(=O)[nH]1 [GANCICLOVIR] |  |  |  |  | > 100 | > 100 |  |  |  |  |  |  |  |  |  |  |  |  | 
11 | C[C@H](NP(=O)(OC[C@H]1O[C@@H](n2cc(Cl)c(=O)[nH]c2=O)C(F)(F)[C@@H]1O)Oc1ccccc1)C(=O)OCc1ccccc1 (stereo partly specified) | > 100 | > 100 | > 100 | > 100 | > 100 | > 50 | > 100 |  | > 50 | > 50 |  | > 50 | > 50 | ≥ 100 | 175 | 226 | 196 | 200 | 
12 | C[C@H](NP(=O)(OC[C@H]1O[C@@H](n2cc(Br)c(=O)[nH]c2=O)C(F)(F)[C@@H]1O)Oc1ccccc1)C(=O)OCc1ccccc1 (stereo partly specified) | > 100 | > 100 | 11.6 | > 100 | > 100 | > 50 | > 100 |  | 39 | > 50 |  | > 50 | > 50 | ≥ 50 | 50 | 91 | 104 | 148 | 
13 | Nc1nc2c(ncn2COCCO)c(=O)[nH]1 [ACYCLOVIR] |  |  | 1 |  | > 250 | > 250 |  |  |  |  |  |  |  | > 400 |  |  |  |  | CC50 ([4]; CRFK cells): > 100 µM
14 | O=c1[nH]c(=O)n([C@H]2C[C@H](O)[C@@H](CO)O2)cc1/C=C/Br [BRIVUDINE] |  |  | 30 |  | 10 | ≥ 250 | > 100 |  | 0.03 | ≥ 60 | > 150 |  |  | 512 |  |  |  |  | 
